The nature of assay [1]: Displacement of [3H]SCH23390 from dopamine D1-like receptor in pig striatal tissue homogenates after 30 mins by scintillation counting. It counts as tissue-based, Sus scrofa, Striatum.
The nature of assay [2]: Displacement of [3H]-N-methylspiperone from dopamine D2-like receptor in pig striatal tissue homogenates after 30 mins by scintillation counting. The assay is classed as tissue-based, Sus scrofa, Striatum. Summed up: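 Porcine striatal membranes with 0.2 nM [3H]-N-methylspiperone plus 50 nM ketanserin to block 5-HT2A sites. Buffer 50 mM HEPES, 4 mM MgCl2, pH 7.4. Nonspecific binding defined with (+)-butaclamol. Incubated 37 °C for 30 min, then filtered and washed with ice-cold Tris/NaCl.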

Assay [3] addresses T1, D(1A) dopamine receptor (Homo sapiens, UniProt P21728). Description: Intrinsic activity at human dopamine D1 receptor expressed in HEK293 cells assessed as cAMP accumulation after 15 mins relative to dopamine. The assay is classed as functional, cell-based. A digest of the protocol: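 HEK293 cells stably expressing hD1 (about 1800 fmol/mg) grown to 90–95% confluency. Medium replaced with 500 µM IBMX in EBSS, then drug added in duplicate for 15 min at 37 °C. Stopped with 3% trichloroacetic acid. cAMP measured by [3H]cAMP competition with bovine adrenal binding protein against a standard curve. Maximal response expressed as percent of 10 µM dopamine.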

Assay [4] concerns the target T1, D(1A) dopamine receptor. Description: Agonist activity at human dopamine D1 receptor expressed in HEK293 cells assessed as cAMP accumulation after 15 mins. The assay is classed as functional, cell-based.
The species entered for the next assay is Sus scrofa. The assay is described as follows: Ratio of SKF38393 Ki to compound Ki for dopamine D1-like receptor in pig striatal tissue homogenates. It counts as tissue-based. To be noted: Striatum.

Where a name gives a salt, the structure may show the parent alone.

T1 sequence (P21728 whole entry): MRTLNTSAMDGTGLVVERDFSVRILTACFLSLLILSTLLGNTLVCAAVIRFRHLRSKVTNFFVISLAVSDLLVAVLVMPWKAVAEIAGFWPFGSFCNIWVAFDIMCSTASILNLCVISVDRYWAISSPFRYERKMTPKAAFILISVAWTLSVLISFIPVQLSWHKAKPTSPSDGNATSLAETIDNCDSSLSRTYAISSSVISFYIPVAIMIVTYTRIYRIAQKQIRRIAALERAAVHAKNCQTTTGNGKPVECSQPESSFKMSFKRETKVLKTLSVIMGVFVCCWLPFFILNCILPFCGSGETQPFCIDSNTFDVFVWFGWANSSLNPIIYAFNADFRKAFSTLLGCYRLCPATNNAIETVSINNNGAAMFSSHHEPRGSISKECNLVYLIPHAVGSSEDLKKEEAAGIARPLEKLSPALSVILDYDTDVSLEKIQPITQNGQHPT

The compound `CN1CCc2cc(Cl)c(O)cc2[C@@H](c2ccccc2)C1` had a Ki in assay [1] of 0.64 nM.
On to `Oc1cc2c(cc1O)[C@@H](c1ccccc1)CNCC2`, for which the results for the inhibition constant (Ki) in assay [1] and in assay [2] were 151 nM and 2360 nM, respectively. On D(1A) dopamine receptor [3], the Intrinsic activity came to 93%.
On to `Oc1cc2c(cc1O)[C@@H]1c3ccccc3CC[C@@H]1NCC2` (racemic), for which the Ki in assay [1] turned out to be 22000 nM; in assay [2], 88000 nM.
Take `Oc1cc2c(cc1O)[C@H]1c3ccccc3CC[C@@H]1NCC2` (racemic): the inhibitory constant (Ki) worked out at 257 nM in assay [1] and 8480 nM in assay [2]. The EC50 at D(1A) dopamine receptor [4] came to 438 nM. Also, the Intrinsic activity on D(1A) dopamine receptor [3] was determined as 28%.
In the case of `Oc1cc2c(cc1O)[C@H]1c3ccccc3OC[C@@H]1NCC2` (racemic), the inhibition constant Ki in assay [1] came out at 186 nM; in assay [2] it was 44800 nM. In addition, the EC50 at D(1A) dopamine receptor [4] stood at 570 nM. Also, the Intrinsic activity on D(1A) dopamine receptor [3] turned out to be 60%.
Turning to `Oc1cc2c(cc1O)[C@H]1c3ccccc3SC[C@@H]1NCC2` (racemic), the inhibition constant (Ki) amounted to 92 nM in assay [1] and 28000 nM in assay [2]. Besides, the EC50 at D(1A) dopamine receptor [4] was 584 nM. Moreover, the Intrinsic activity on D(1A) dopamine receptor [3] stood at 21%. Also, in the assay filed under Sus scrofa, the Ratio Ki was 1.6.
In assay [2], `Oc1cc2c(cc1O)[C@H]1c3ccccc3CN[C@@H]1CC2` (racemic) [DIHYDREXIDINE] displayed a Ki of 320 nM. Moreover, the Intrinsic activity at D(1A) dopamine receptor [3] was 103%.
Regarding `CN1CCc2cc(Cl)c(O)cc2[C@H]2c3ccccc3CC[C@@H]21` [ECOPIPAM HYDROCHLORIDE], the results for the inhibition constant (Ki) in assay [1] and in assay [2] were 1.3 nM and 2010 nM, respectively.

(Values after ChEMBL document CHEMBL1821561 (Bioorg Med Chem, 2011).)
